Shown are actives, neighbours in structure and some others; about 9.6% of the full set was active somewhere.
bCat KO growth – beta-catenin-lacking colon tumor cell growth suppression; HCT116 beta-catenin knockout viability, CellTiter-Glo, 60 h; stronger effect = lower value; viability, % at 10 µM; 140,000 tested, 1.5% active; AID 818;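 active means viability at or under a set limit, the compound median less 4 SD, cut at about 6% in these data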
Lmaj promast – Leishmania major promastigote growth inhibition | Leishmania major promastigotes, resazurin fluorescence viability | inhibition, % at 10 µM | 200,000 tested, 9% active | AID 1063; in the data active means inhibition above about 50%;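 further: promastigotes grown with compound for 44 hours at 28 °C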
PTEN del growth – PTEN-deleted cell growth suppression | HCT116 PTEN-null viability, CellTiter-Glo, 60 h; stronger effect = lower value | 140,000 tested, 1.2% active | viability, % at 10 µM | AID 827;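 active means viability at or below a set limit, 4 SD under the median of all tested compounds, cut at about 3.7% in these data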;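 further: PTEN knockout HCT116 line with beta catenin targeted HCT116 as companion control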
PMI act satM6P – activators of human phosphomannose isomerase at near-saturating mannose 6-phosphate | 190,000 tested, 0.34% active | P34949 | AID 1216 | coupled PMI enzyme assay, resazurin fluorescence, 20 min; stronger effect = higher value; 1 = untreated enzyme, 0 = substrate-free blank | activation factor at 20 µM;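 active means activation factor of 2 or more at 20 µM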
Target sequence (P34949 whole entry, looked up): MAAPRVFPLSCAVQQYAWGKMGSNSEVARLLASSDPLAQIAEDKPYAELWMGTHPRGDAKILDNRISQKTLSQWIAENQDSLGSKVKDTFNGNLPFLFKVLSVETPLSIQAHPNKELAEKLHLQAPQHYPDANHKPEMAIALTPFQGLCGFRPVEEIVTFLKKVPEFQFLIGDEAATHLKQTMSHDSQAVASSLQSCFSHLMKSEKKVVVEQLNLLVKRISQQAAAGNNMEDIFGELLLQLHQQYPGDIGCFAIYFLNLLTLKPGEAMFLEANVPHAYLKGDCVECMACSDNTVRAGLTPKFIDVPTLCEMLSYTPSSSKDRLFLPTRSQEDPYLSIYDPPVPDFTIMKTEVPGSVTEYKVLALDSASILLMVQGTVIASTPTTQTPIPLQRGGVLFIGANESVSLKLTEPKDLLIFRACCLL
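test system = human PMI in coupled enzyme assay | medium = HEPES-buffered pH 7.4 with magnesium and detergent | also added = 1.0 mM mannose-6-phosphate substrate with 0.22 mM NADP+ | compound = 20 µM single dose | times = 20 min incubation at room temperature | measured by = resorufin fluorescence (Ex 544/Em 590 nm) from resazurin via diaphorase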
PMI act – increases human mannose-6-phosphate isomerase activity. P34949. purified human PMI, coupled resazurin fluorescence, 20 min; stronger effect = higher value; 1 = vehicle control, 0 substrate-free wells. activation factor at 20 µM. 190,000 tested, 0.005% active. AID 1214;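 active means activation factor of 2 or more at 20 µM, relative to plate controls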
Numbers stand for hits; n = inactive; x = no result given.

SMILES | bCat KO growth | Lmaj promast | PTEN del growth | PMI act satM6P | PMI act
C1=C(CCNc2ncnc3c2[nH]c2ccccc23)CCCC1 | n | 98 | n | n | n
CCc1ccc(-c2nc(CN3CCC(C(=O)N4CCN(c5ccccn5)CC4)CC3)c(C)o2)cc1 | 1.9 | 84 | 1.1 | n | n
Cc1ccc(NCC(=O)N/N=C/c2cccc(Oc3ccccc3)c2)cc1 | n | n | n | n | n
O=C(CN1CCN(c2ccccc2F)CC1)Nc1ccc2c(c1)CCC2 | n | 64 | n | n | n
C=C(C)c1cccc(C(C)(C)NC(=O)Nc2ccccc2OCC)c1 | n | 55.0 | n | n | n
COc1ccc(-n2c3c(cc(C(=O)NNc4ccccc4C)c2=O)C(=O)CC(C)(C)C3)cc1 | x | n | x | 2 | n
c1ccc(-c2cn(-c3ccccc3)c3ncnc(N4CCCCC4)c23)cc1 | x | n | x | n | n
CC(C)c1ccc(Nc2nnc(SCC(=O)Nc3ncc(S(=O)(=O)c4ccc([N+](=O)[O-])cc4)s3)s2)cc1 | x | n | x | n | n
COc1ccccc1-c1c(C)oc2c(CN3CCN(CCO)CC3)c(O)ccc2c1=O | n | n | n | n | n
CCOc1ccc(S(=O)(=O)NCc2ccc(Cl)cc2)c2cccnc12 | n | 99 | n | n | n
CCOC(=O)c1c(-c2ccc(C)o2)csc1NC(=O)CN1CCOCC1 | n | 89 | n | n | n
CCOc1ccc(/C(O)=C2/C(=O)C(=O)N(CC3CCCO3)C2c2cccs2)cc1 (stereo unspecified) | n | n | n | n | n
O=C(NCCCN1CCOCC1)/C(=C/c1ccc(F)cc1)NC(=O)c1ccccc1 | x | n | x | n | n
CCN1CCN(C(=O)CCc2nnc(CCCCc3ccccc3)o2)[C@@H](C)C1=O | x | n | x | n | n
OCCC1CN(Cc2ccc(-c3ccco3)cc2)CCN1Cc1ccsc1 (stereo unspecified) | x | 76.1 | x | n | n
COC(=O)c1ccccc1NC(=S)N1CCN(C2CCCCC2)CC1 | x | n | x | n | n
O=C(NC(=S)N(CC1CCC1)CC1CCCO1)c1cccc([N+](=O)[O-])c1 (stereo unspecified) | x | n | x | n | n
COc1ccc(Nc2nc(N3CCCCC3)c3ccccc3n2)cc1 | n | 100 | n | n | n
Oc1ccccc1N=Cc1ccc[nH]1 | n | 100 | n | n | n
Cn1c(/C(C#N)=C/c2cccc(O)c2)nc2ccccc21 | x | 89.2 | x | n | n
Cc1nnc2n(Cc3ccccc3)c(=O)c3c4c(sc3n12)COC(C(C)C)C4 (stereo unspecified) | n | 55.2 | n | n | n
CCn1c2ccccc2c2cc(CN3CCN(S(=O)(=O)Cc4ccccc4)CC3)ccc21 | n | 55 | n | n | n
COc1ccc(CC(=O)Nc2ccc(C(=O)NCC(C)C)cc2)cc1 | n | 54.5 | n | n | n
COc1ccc(C(c2nnnn2CC2CCCO2)N2CCN(c3ccccc3)CC2)cc1 (stereo unspecified) | n | n | n | n | n
O=C(Nc1nnc(-c2ccc(F)cc2)o1)c1cc(Cl)sc1Cl | n | 62 | n | n | n
SMILES | bCat KO growth | Lmaj promast | PTEN del growth | PMI act satM6P | PMI act
CC(C)(C)Nc1nc(NC(C)(C)C)nc(-n2ccnc2)n1 | n | 98.3 | n | n | n
COc1ccc(N(C(=O)c2ccco2)C(C(=O)NC2CCCC2)c2ccc(N(C)C)cc2)cc1 (stereo unspecified) | n | 54 | n | n | n
O=C(NC12CC3CC(CC(C3)C1)C2)c1cncc(O)c1 | n | n | n | n | n
Cc1nn(-c2nc3ccccc3[nH]2)c(=O)c2ccccc12 | x | n | x | n | n
Cc1ccc(-c2c[n+](CC(=O)N3c4ccccc4Sc4ccccc43)c3n2CCC3)cc1 | n | 96 | n | n | n
CS(=O)(=O)N(CC(=O)N1CCN(c2ccccc2)CC1)c1cc(C(F)(F)F)ccc1Cl | n | n | n | n | n
COc1ccccc1NC(=O)C1=C(C)NC2=C(C(=O)CC(c3ccc(OC)c(OC)c3)C2)C1c1coc2ccccc2c1=O (stereo unspecified) | n | n | n | n | n
O=C(CSc1nnnn1C1CCCCC1)Nc1ccccc1N1CCOCC1 | x | 60 | x | x | x
O=C(C1CC12CCCC2)N1CCC(CO)(Cc2ccccc2Cl)CC1 (stereo unspecified) | x | n | x | n | n
O=C(Nc1ncccc1Cl)c1ccccc1F | n | 72 | n | n | n
CCOc1ccccc1N1CCN(C(=O)c2cc3c(s2)CCC3)CC1 | n | 68 | n | n | n
COCCNc1ccc(S(=O)(=O)N2CCCC2)cn1 | x | n | x | n | n
O=C(NC(=S)Nn1cnc2c(cnn2-c2ccccc2)c1=O)c1ccccc1 | n | n | n | n | n
COc1ccccc1NC(=O)c1cnc(Nc2ccccc2OC)c2ccccc12 | n | 95 | n | n | n
COc1ccc(-c2[nH]c(-c3ccccc3)nc2SCC(=O)NC2CCCC2)cc1 | n | n | n | n | n
CC(=O)Nc1ccc(OCC(O)Cn2ccnc2C)cc1 (stereo unspecified) | x | n | x | n | n
COc1cc(NC(=S)NCc2cccnc2)cc(OC)c1 | n | 96 | n | n | n
CC(=O)c1ccc(N2CCN(C(=O)Nc3ccc(C(C)C)cc3)CC2)cc1 | x | 64.6 | x | n | n
O=C(CNC1CCCCCC1)Nc1ccccc1N1CCOCC1 | x | n | x | n | n
C(#Cc1ccc(C#CCN2CCCC2)cc1)CN1CCCC1 | n | 91.8 | n | n | n
CCOc1ccc(N2C(=O)CC(Sc3nc(-c4cccs4)cc(C(F)(F)F)c3C#N)C2=O)cc1 (stereo unspecified) | n | 55 | n | n | n
C/C(Cn1cnc([N+](=O)[O-])n1)=N\NC(=O)c1ccc(O)cc1O | x | n | x | n | n
Cc1ccc(-c2nc(C=Nc3cccc(C)c3)c(O)o2)cc1 | x | n | x | n | n
Nc1cccn2c(-c3ccc(Cl)c(Cl)c3)cnc12 | x | 65 | x | n | n
CC(C)c1ccc(S(=O)(=O)c2cn(Cc3ccc(F)cc3)c3cc4c(cc3c2=O)OCO4)cc1 | n | 98 | n | n | n
SMILES | bCat KO growth | Lmaj promast | PTEN del growth | PMI act satM6P | PMI act
CCOc1ccc(N(CC(=O)NCC2CCCO2)S(=O)(=O)c2ccc(Cl)cc2)cc1 (stereo unspecified) | n | 70 | n | n | n
O=C(Oc1cccc(NC2=NS(=O)(=O)c3ccccc32)c1)c1cccnc1 | x | n | x | n | n
COc1ccc2c(c1)CC/C(=C\C=C\c1ccccc1OC)C2=O | n | n | n | n | n
Cc1ccc(NC(=O)C2CCN(S(=O)(=O)c3c(C)noc3C)CC2)cc1C | x | 98.8 | x | n | n
OC(COc1ccc(Cl)cc1)CN1CCCCC1 (stereo unspecified) | n | 89 | n | n | n
COc1ccc(NC(=O)c2c3c(nc4ccccc24)CCN(Cc2ccccc2)C3)c(OC)c1 | x | n | x | n | n
Cc1c(Cl)cccc1NC(=O)CNc1cccc(S(=O)(=O)N(C)C)c1 | n | 72 | n | n | n
COc1ccc(CCn2c(Br)nc3c2c(=O)[nH]c(=O)n3C)cc1 | n | 91.5 | n | n | n
